# According to ChEMBL document CHEMBL1125554, “Studies on pyridonecarboxylic acids. 1. Synthesis and antibacterial evaluation of 7-substituted-6-halo-4-oxo-4H-[1,3]thiazeto[3,2-a]quinoline-3-carboxylic acids” (J Med Chem, 1992):
# Columns and labels:
# Escherichia coli = assay: In vitro antibacterial activity against Escherichia coli NIH JC-2; assay type: functional
# Procedure, shortened: (§1)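 MIC (μg/mL) by 2-fold agar dilution on Sensitivity Test agar, following the Japan Society of Chemotherapy MIC Committee method. Inocula were about 10⁶ cfu/mL. Growth was read after 20 h incubation at 37 °C.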
# Serratia marcescens = assay: In vitro antibacterial activity against Serratia marcescens IFO 3736; assay type: functional; procedure, shortened: as §1
# Staphylococcus aureus = assay: In vitro antibacterial activity against Staphylococcus aureus 209P JC-1; assay type: functional; procedure, shortened: as §1
# Pseudomonas aeruginosa = assay: In vitro antibacterial activity against Pseudomonas aeruginosa E-2; assay type: functional; procedure, shortened: as §1
# Shigella flexneri = assay: In vitro antibacterial activity against Shigella flexneri 2a EW-10; assay type: functional; procedure, shortened: as §1
# Micrococcus luteus = assay: In vitro antibacterial activity against Micrococcus luteus ATCC 9341; assay type: functional; procedure, shortened: as §1
# Klebsiella pneumoniae = assay: In vitro antibacterial activity against Klebsiella pneumoniae K-1966; assay type: functional; procedure, shortened: as §1
# Mus musculus [1] = species on record: Mus musculus; assay: Compound was evaluated for oral Pseudomonas aeruginosa E-2; assay type: functional
# Procedure, shortened: (§2)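 Male ddY mice (20 ± 2 g), seven per dose group. Challenge was intraperitoneal, 0.5 mL of bacteria suspended in 5% gastric mucin: E. coli KC-14 at 4.3 × 10⁴ cfu/mL or P. aeruginosa E-2 at 2.88 × 10⁵ cfu/mL. Drug was suspended in 0.5% HPC-SL and given orally 2 h (E. coli) or 1 h (P. aeruginosa) after challenge. ED50 was calculated by Probit from 7-day survival.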
# Mus musculus [2] = species on record: Mus musculus; assay: Compound was evaluated for oral efficacy on systemic infections in mice by Escherichia coli KC-14; assay type: functional; procedure, shortened: as §2
# [3] = Lethal dose on systemic infections in mice after oral administration; assay type: toxicity, organism-based; settings: mouse, in vivo
# Procedure, shortened: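 Acute oral toxicity: the suspension was given orally in 0.5% HPC-SL to Slc:SD rats, although the section heading says mice. Males weighed 141-168 g and females 113-127 g, five per group. LD50 was determined by the method of Weil 7 days after dosing.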
# [4] = Escherichia coli, read-out: MIC
# [5] = Serratia marcescens, IFO 3736, read-out: MIC
# [6] = Staphylococcus aureus, read-out: MIC
# [7] = Pseudomonas aeruginosa, read-out: MIC
# [8] = Shigella flexneri, read-out: MIC
# [9] = Micrococcus luteus, ATCC 9341, read-out: MIC
# [10] = Klebsiella pneumoniae, read-out: MIC
Structure (SMILES),MIC (Escherichia coli; [4]),MIC (Serratia marcescens; [5]),MIC (Staphylococcus aureus; [6]),MIC (Pseudomonas aeruginosa; [7]),MIC (Shigella flexneri; [8]),MIC (Micrococcus luteus; [9]),MIC (Klebsiella pneumoniae; [10]),MIC (Escherichia coli),MIC (Serratia marcescens),MIC (Staphylococcus aureus),MIC (Pseudomonas aeruginosa),MIC (Shigella flexneri),MIC (Micrococcus luteus),MIC (Klebsiella pneumoniae),ED50 (Mus musculus [1]),ED50 (Mus musculus [2]),LD50 [3]
CC1Sc2c(C(=O)O)c(=O)c3cc(F)c(N4CCNCC4)cc3n21 (stereo in doubt; 29a) [ULIFLOXACIN],,,,,,,,0.0125 µg/mL,0.05 µg/mL,0.05 µg/mL,0.2 µg/mL,0.006 µg/mL,0.78 µg/mL,0.006 µg/mL,,,
O=C(O)c1c2n(c3cc(N4CCNCC4)c(F)cc3c1=O)C(c1ccccc1)S2 (stereo not given),0.025 µg/mL,0.05 µg/mL,0.2 µg/mL,0.2 µg/mL,0.025 µg/mL,3.13 µg/mL,0.025 µg/mL,,,,,,,,,,
CCOC(=O)c1c2n(c3cc(N4CCN(CC(C)=O)CC4)c(F)cc3c1=O)C(C)S2 (stereo not given),,,,,,,,,,,,,,,27 mg/kg,0.78 mg/kg,
CCOC(=O)c1c2n(c3cc(N4CCN(C)CC4)c(F)cc3c1=O)C(c1ccccc1)S2 (stereo not given),,,,,,,,,,,,,,,18.1 mg/kg,0.89 mg/kg,
O=C(O)c1c2n(c3cc(N4CCNCC4)c(Cl)cc3c1=O)CS2,0.39 µg/mL,0.2 µg/mL,0.2 µg/mL,6.25 µg/mL,0.1 µg/mL,6.25 µg/mL,0.2 µg/mL,,,,,,,,,,
O=C(O)c1c2n(c3cc(N4CCNCC4)c(F)cc3c1=O)C(c1ccccc1F)S2 (stereo not given),0.39 µg/mL,12.5 µg/mL,1.56 µg/mL,3.13 µg/mL,0.78 µg/mL,12.5 µg/mL,0.78 µg/mL,,,,,,,,,,
Cc1oc(=O)oc1CN1CCN(c2cc3c(cc2F)c(=O)c(C(=O)O)c2n3C(C)S2)CC1 (stereo not given) [PRULIFLOXACIN],,,,,,,,,,,,,,,8.02 mg/kg,0.35 mg/kg,> 500 mg/kg
Cl.O.O=C(O)c1c2n(c3cc(N4CCNCC4)c(F)cc3c1=O)CS2,0.1 µg/mL,0.1 µg/mL,0.05 µg/mL,0.78 µg/mL,0.025 µg/mL,25 µg/mL,0.05 µg/mL,,,,,,,,,,
CC1Sc2c(C(=O)O)c(=O)c3cc(Cl)c(N4CCNCC4)cc3n21 (stereo not given),0.05 µg/mL,0.1 µg/mL,0.1 µg/mL,1.56 µg/mL,0.0125 µg/mL,1.56 µg/mL,0.025 µg/mL,,,,,,,,,,
O=C(O)c1cn(C2CC2)c2cc(N3CCNCC3)c(F)cc2c1=O [CIPROFLOXACIN],0.0125 µg/mL,0.1 µg/mL,0.1 µg/mL,0.2 µg/mL,0.006 µg/mL,1.56 µg/mL,0.006 µg/mL,,,,,,,,9.01 mg/kg,0.45 mg/kg,
CC1Sc2c(C(=O)O)c(=O)c3cc(F)c(N4CCNCC4)cc3n21 (stereo in doubt; 29l) [ULIFLOXACIN],,,,,,,,0.78 µg/mL,3.13 µg/mL,0.2 µg/mL,1.56 µg/mL,0.78 µg/mL,3.13 µg/mL,0.39 µg/mL,,,
CC1COc2c(N3CCN(C)CC3)c(F)cc3c(=O)c(C(=O)O)cn1c23 (stereo not given) [OFLOXACIN],0.1 µg/mL,0.39 µg/mL,0.39 µg/mL,1.56 µg/mL,0.1 µg/mL,3.13 µg/mL,0.025 µg/mL,,,,,,,,23 mg/kg,0.55 mg/kg,
O=C(O)c1c2n(c3cc(N4CCNCC4)c(F)cc3c1=O)C(c1ccc(F)cc1)S2 (stereo not given),0.025 µg/mL,0.39 µg/mL,0.2 µg/mL,0.39 µg/mL,0.025 µg/mL,1.56 µg/mL,0.0125 µg/mL,,,,,,,,,,

# Continued, in another order:
MIC (Escherichia coli; [4]),MIC (Serratia marcescens; [5]),MIC (Staphylococcus aureus; [6]),MIC (Pseudomonas aeruginosa; [7]),MIC (Shigella flexneri; [8]),MIC (Micrococcus luteus; [9]),MIC (Klebsiella pneumoniae; [10]),Structure (SMILES),MIC (Escherichia coli),MIC (Serratia marcescens),MIC (Staphylococcus aureus),MIC (Pseudomonas aeruginosa),MIC (Shigella flexneri),MIC (Micrococcus luteus),MIC (Klebsiella pneumoniae),ED50 (Mus musculus [1]),ED50 (Mus musculus [2]),LD50 [3]
0.2 µg/mL,0.78 µg/mL,0.05 µg/mL,0.39 µg/mL,0.1 µg/mL,0.78 µg/mL,0.1 µg/mL,CC1Sc2c(C(=O)O)c(=O)c3cc(F)c(N4CCCC4)cc3n21 (stereo not given),,,,,,,,,,
0.1 µg/mL,0.1 µg/mL,0.2 µg/mL,1.56 µg/mL,0.1 µg/mL,3.13 µg/mL,0.025 µg/mL,CC1Sc2c(C(=O)O)c(=O)c3cc(Cl)c(N4CCN(C)CC4)cc3n21 (stereo not given),,,,,,,,,,
,0.78 µg/mL,0.2 µg/mL,,,,,CCC1Sc2c(C(=O)O)c(=O)c3cc(F)c(N4CCN(C)CC4)cc3n21 (stereo not given),,,,,,,,,,
0.1 µg/mL,0.39 µg/mL,0.1 µg/mL,1.56 µg/mL,0.05 µg/mL,0.78 µg/mL,0.1 µg/mL,CC1Sc2c(C(=O)O)c(=O)c3cc(F)c(N4CCN(CCO)CC4)cc3n21 (stereo not given),,,,,,,,,,
0.2 µg/mL,0.39 µg/mL,0.1 µg/mL,3.13 µg/mL,0.1 µg/mL,3.13 µg/mL,0.2 µg/mL,CC1Sc2c(C(=O)O)c(=O)c3cc(F)c(N4CCCNCC4)cc3n21 (stereo not given),,,,,,,,,,
> 100 µg/mL,> 100 µg/mL,3.13 µg/mL,> 100 µg/mL,> 100 µg/mL,12.5 µg/mL,> 100 µg/mL,CC1Sc2c(C(=O)O)c(=O)c3cc(F)c(N4CCN(c5ccccc5)CC4)cc3n21 (stereo not given),,,,,,,,,,
0.0125 µg/mL,0.05 µg/mL,0.05 µg/mL,0.39 µg/mL,0.006 µg/mL,12.5 µg/mL,0.025 µg/mL,CN1CCN(c2cc3c(cc2F)c(=O)c(C(=O)O)c2n3CS2)CC1,,,,,,,,16.4 mg/kg,1.77 mg/kg,
0.39 µg/mL,3.13 µg/mL,0.39 µg/mL,6.25 µg/mL,0.1 µg/mL,3.13 µg/mL,0.2 µg/mL,CC1Sc2c(C(=O)O)c(=O)c3cc(F)c(N4CCNC(=O)C4)cc3n21 (stereo not given),,,,,,,,,,
0.2 µg/mL,0.39 µg/mL,0.025 µg/mL,0.39 µg/mL,0.1 µg/mL,0.78 µg/mL,0.2 µg/mL,CC1Sc2c(C(=O)O)c(=O)c3cc(F)c(N4CCSCC4)cc3n21 (stereo not given),,,,,,,,,,
0.2 µg/mL,1.56 µg/mL,0.05 µg/mL,3.13 µg/mL,0.1 µg/mL,0.39 µg/mL,0.2 µg/mL,CC1Sc2c(C(=O)O)c(=O)c3cc(F)c(N4CCN(Cc5ccc(N)cc5)CC4)cc3n21 (stereo not given),,,,,,,,,,
0.78 µg/mL,1.56 µg/mL,0.2 µg/mL,6.25 µg/mL,0.39 µg/mL,3.13 µg/mL,0.39 µg/mL,CC(=O)N1CCN(c2cc3c(cc2F)c(=O)c(C(=O)O)c2n3C(C)S2)CC1 (stereo not given),,,,,,,,,,
0.2 µg/mL,0.39 µg/mL,0.39 µg/mL,1.56 µg/mL,0.2 µg/mL,6.25 µg/mL,0.2 µg/mL,CN1CCN(c2cc3c(cc2F)c(=O)c(C(=O)O)c2n3C(c3ccccc3)S2)CC1 (stereo not given),,,,,,,,,,
0.2 µg/mL,0.78 µg/mL,0.39 µg/mL,3.13 µg/mL,0.1 µg/mL,6.25 µg/mL,0.1 µg/mL,CC1Sc2c(C(=O)O)c(=O)c3cc(F)c(-n4ccnc4)cc3n21 (stereo not given),,,,,,,,,,
0.39 µg/mL,12.5 µg/mL,1.56 µg/mL,3.13 µg/mL,0.78 µg/mL,6.25 µg/mL,0.78 µg/mL,CN1CCN(c2cc3c(cc2F)c(=O)c(C(=O)O)c2n3C(c3ccc(F)cc3F)S2)CC1 (stereo not given),,,,,,,,,,
0.2 µg/mL,0.39 µg/mL,0.2 µg/mL,1.56 µg/mL,0.1 µg/mL,6.25 µg/mL,0.2 µg/mL,CN1CCN(c2cc3c(cc2Cl)c(=O)c(C(=O)O)c2n3CS2)CC1,,,,,,,,,,
0.05 µg/mL,0.1 µg/mL,0.1 µg/mL,0.78 µg/mL,0.025 µg/mL,1.56 µg/mL,0.05 µg/mL,CCN1CCN(c2cc3c(cc2F)c(=O)c(C(=O)O)c2n3C(C)S2)CC1 (stereo not given),,,,,,,,,,
0.05 µg/mL,0.19 µg/mL,0.05 µg/mL,0.78 µg/mL,0.025 µg/mL,1.56 µg/mL,0.05 µg/mL,C=CCN1CCN(c2cc3c(cc2F)c(=O)c(C(=O)O)c2n3C(C)S2)CC1 (stereo not given),,,,,,,,,,
0.025 µg/mL,0.05 µg/mL,0.1 µg/mL,0.39 µg/mL,0.0125 µg/mL,1.56 µg/mL,0.025 µg/mL,CC1Sc2c(C(=O)O)c(=O)c3cc(F)c(N4CCN(C)CC4)cc3n21 (stereo not given),,,,,,,,8.84 mg/kg,0.97 mg/kg,
0.2 µg/mL,0.39 µg/mL,0.05 µg/mL,1.56 µg/mL,0.025 µg/mL,3.13 µg/mL,0.025 µg/mL,CC(C)N1CCN(c2cc3c(cc2F)c(=O)c(C(=O)O)c2n3C(C)S2)CC1 (stereo not given),,,,,,,,,,
0.1 µg/mL,0.39 µg/mL,0.1 µg/mL,0.39 µg/mL,0.1 µg/mL,1.56 µg/mL,0.1 µg/mL,CC1Sc2c(C(=O)O)c(=O)c3cc(F)c(N4CCOCC4)cc3n21 (stereo not given),,,,,,,,,,
